ChEMBL document CHEMBL2057092, “The SAR analysis of TRPV1 agonists with the α-methylated B-region” (Bioorg Med Chem Lett, 2012)

Experiments:
[1] = molecular target: T1, Transient receptor potential cation channel subfamily V member 1 (Rattus norvegicus, UniProt O35433); experiment: Agonist activity at rat TRPV1 expressed in CHO cells assessed as calcium uptake; assay type: functional, cell-based
Summary of the method: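 Functional agonism was read as 45Ca2+ uptake in CHO cells heterologously expressing rat TRPV1.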

[2] = molecular target: T1, Transient receptor potential cation channel subfamily V member 1; experiment: Displacement of [3H]RTX from rat TRPV1 expressed in CHO cells; assay type: cell-based
[3] = molecular target: Transient receptor potential cation channel subfamily V member 1 (Rattus norvegicus) (UniProt O35433); experiment: Antagonist activity at rat TRPV1 expressed in CHO cells assessed as inhibition of calcium uptake at 30 uM; assay type: functional, cell-based
[4] = molecular target: Transient receptor potential cation channel subfamily V member 1 (Rattus norvegicus) (UniProt O35433); experiment: Agonist activity at rat TRPV1 expressed in CHO cells assessed as calcium uptake at 300 nM relative to capsaicin; assay type: functional, cell-based

T1 sequence (O35433 whole entry): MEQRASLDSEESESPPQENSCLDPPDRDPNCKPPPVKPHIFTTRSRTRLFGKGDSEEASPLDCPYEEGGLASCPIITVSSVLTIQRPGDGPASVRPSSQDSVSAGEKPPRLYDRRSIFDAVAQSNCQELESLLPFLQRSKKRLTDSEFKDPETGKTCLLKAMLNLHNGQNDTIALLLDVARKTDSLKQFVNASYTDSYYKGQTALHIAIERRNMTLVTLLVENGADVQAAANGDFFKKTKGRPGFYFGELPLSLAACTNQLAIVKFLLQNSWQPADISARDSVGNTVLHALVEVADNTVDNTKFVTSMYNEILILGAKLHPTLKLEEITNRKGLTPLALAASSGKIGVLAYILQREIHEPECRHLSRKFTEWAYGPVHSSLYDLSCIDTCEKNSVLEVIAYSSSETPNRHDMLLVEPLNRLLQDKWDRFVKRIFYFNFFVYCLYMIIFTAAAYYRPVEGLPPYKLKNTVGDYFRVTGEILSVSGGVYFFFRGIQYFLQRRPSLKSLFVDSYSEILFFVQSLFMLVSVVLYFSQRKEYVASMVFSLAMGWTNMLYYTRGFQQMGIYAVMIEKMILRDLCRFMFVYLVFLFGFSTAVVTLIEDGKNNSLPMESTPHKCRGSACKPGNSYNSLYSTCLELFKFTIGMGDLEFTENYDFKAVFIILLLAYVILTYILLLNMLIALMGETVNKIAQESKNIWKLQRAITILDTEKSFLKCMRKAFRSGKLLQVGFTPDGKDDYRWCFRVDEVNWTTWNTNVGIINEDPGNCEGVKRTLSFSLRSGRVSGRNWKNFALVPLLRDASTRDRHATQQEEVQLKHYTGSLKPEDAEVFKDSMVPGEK
Transient receptor potential cation channel subfamily V member 1 (Rattus norvegicus), sequence (O35433 whole entry): as above

`CCCCCCCC/C=C\CCCCCCCC(=O)NCc1ccc(O)c(OC)c1` [OLVANIL] showed an EC50 [1] of 0.202 µM and a Ki [2] of 0.142 µM.
`CCCCCCCC/C=C/CCCCCCCC(=O)NC(C)c1ccc(O)c(OC)c1` (stereo unspecified) was tested, and the EC50 [1] was 0.678 µM and the Ki [2] was 0.226 µM.
`CC(C)(C)c1ccc(CNC(=O)Cc2ccc(O)c(Cl)c2)cc1` gave an EC50 [1] of 0.206 µM and a Ki [2] of 0.132 µM.
`CCCCCCCCC(=O)NC(C)c1ccc(O)c(OC)c1` (stereo unspecified) gave an inhibition [3] of 44%, an Activity [4] of 72% and an EC50 [1] of 1.58 µM. For the same compound, the Ki [2] was 4.28 µM.
`COc1cc(C(C)C(=O)NCc2ccc(C(C)(C)C)cc2)ccc1OCCN` (stereo unspecified) showed an inhibition [3] of 16%, an EC50 [1] of 0.238 µM and a Ki [2] of 0.504 µM.
With `CC(C)(C)c1ccc(CNC(=O)Cc2ccc(OCCN)c(F)c2)cc1` the inhibition [3] was 18%, the Activity [4] was 63% and the Ki [2] was 10.1 µM.
For `CCCCCCCCCNC(=O)Cc1ccc(O)c(OC)c1`, the EC50 [1] was 0.061 µM and the Ki [2] was 0.24 µM.
For `COc1cc(CNC(=S)NCc2ccc(C(C)(C)C)cc2)ccc1O`, the EC50 [1] was 0.0026 µM.
`COc1cc(C(C)NC(=S)NCc2ccc(C(C)(C)C)cc2)ccc1OCCN` (stereo unspecified) gave an EC50 [1] of 5.8 µM and a Ki [2] of 1.43 µM.
`COc1cc(C(C)NC(=S)NCc2ccc(C(C)(C)C)cc2)ccc1O` (stereo unspecified) was tested, and the inhibition [3] was 35%, the Activity [4] was 70% and the EC50 [1] was 0.38 µM. The Ki [2] was 0.194 µM.
In the case of `CCCCCCCCCC(=O)NC(C)c1ccc(O)c(OC)c1` (stereo unspecified), the inhibition [3] is reported as 28%, the EC50 [1] is reported as 1.25 µM and the Ki [2] is reported as 3.3 µM.
`CC(C(=O)NCc1ccc(C(C)(C)C)cc1)c1ccc(O)c(F)c1` (stereo unspecified) showed an inhibition [3] of 20%, an EC50 [1] of 0.221 µM and a Ki [2] of 0.178 µM.
For `CCCCCCCCC(=O)NCc1ccc(O)c(OC)c1` [NONIVAMIDE], the EC50 [1] was 0.223 µM and the Ki [2] was 1.22 µM.
For `CCCCCCCCCNC(=O)C(C)c1ccc(O)c(OC)c1` (stereo unspecified), the EC50 [1] was 0.0263 µM and the Ki [2] was 0.159 µM.
Work on `CC(C)(C)c1ccc(CNC(=O)Cc2ccc(O)c(F)c2)cc1` yielded an inhibition [3] of 30%, an EC50 [1] of 0.911 µM and a Ki [2] of 0.808 µM.
`CC(C)(C)c1ccc(CNC(=O)Cc2ccc(OCCN)c(Cl)c2)cc1` gave an inhibition [3] of 56%, an Activity [4] of 36% and a Ki [2] of 2.47 µM.
For `COc1cc(CC(=O)NCc2ccc(C(C)(C)C)cc2)ccc1OCCN`, the inhibition [3] was 12%, the EC50 [1] was 0.358 µM and the Ki [2] was 1.23 µM.
`COc1cc(C(C)C(=O)NCc2ccc(C(C)(C)C)cc2)ccc1O` (stereo unspecified) gave an inhibition [3] of 15%, an EC50 [1] of 0.024 µM and a Ki [2] of 0.308 µM.
For `CCCCCCCCNC(=O)Cc1ccc(O)c(OC)c1`, the EC50 [1] was 0.077 µM and the Ki [2] was 0.848 µM.
`CCCCCCCCNC(=O)C(C)c1ccc(O)c(OC)c1` (stereo unspecified) was tested, and the EC50 [1] was 0.13 µM and the Ki [2] was 0.744 µM.
For `COc1cc(C/N=C(\S)NCc2ccc(C(C)(C)C)cc2)ccc1OCCN`, the EC50 [1] was 0.132 µM and the Ki [2] was 0.084 µM.
`CC(C(=O)NCc1ccc(C(C)(C)C)cc1)c1ccc(O)c(Cl)c1` (stereo unspecified) showed an inhibition [3] of 9%, an Activity [4] of 77% and a Ki [2] of 0.0331 µM.
In the case of `CC(C(=O)NCc1ccc(C(C)(C)C)cc1)c1ccc(OCCN)c(Cl)c1` (stereo unspecified), the inhibition [3] is reported as 38%, the Activity [4] is reported as 75% and the Ki [2] is reported as 0.38 µM.
Work on `COc1cc(C(C)C(=O)NCCCc2ccc(C)c(C)c2)ccc1OCCN` (stereo unspecified) yielded an EC50 [1] of 0.404 µM and a Ki [2] of 0.518 µM.
`CCCCCCCCCC(=O)NCc1ccc(O)c(OC)c1` gave an EC50 [1] of 0.083 µM and a Ki [2] of 0.864 µM.
`COc1cc(CC(=O)NCCCc2ccc(C)c(C)c2)ccc1OCCN` [DAVASAICIN] was tested, and the EC50 [1] was 0.589 µM and the Ki [2] was 0.93 µM.
`COc1cc(CC(=O)NCCCc2ccc(C)c(C)c2)ccc1O` was tested, and the EC50 [1] was 0.041 µM and the Ki [2] was 0.354 µM.
`COc1cc(C(C)C(=O)NCCCc2ccc(C)c(C)c2)ccc1O` (stereo unspecified) gave an EC50 [1] of 0.0213 µM and a Ki [2] of 0.177 µM.
`CC(C(=O)NCc1ccc(C(C)(C)C)cc1)c1ccc(OCCN)c(F)c1` (stereo unspecified) showed an Activity [4] of 91% and a Ki [2] of 2.16 µM.
